We go through three compounds from ChEMBL document CHEMBL1135021, “Biotinylated lithocholic acids for affinity chromatography of mammalian DNA polymerases alpha and beta” (Bioorg Med Chem Lett, 2002).

The subject of data set [1] is Nucleic Acid. Description: Compound was evaluated for relative maximum velocity (Vmax) at a concentration of 10 uM on calf DNA polymerase alpha as a function of template primer dose. It counts as nucleic-acid assay. To be noted: Bos taurus. The gist of the method: (§1)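 Kinetic runs used calf thymus pol α or rat pol β (0.05 units each) preincubated with compound at 0 °C for 10 min in Tris–HCl pH 7.5/DTT/glycerol/EDTA buffer. Either poly(dA)/oligo(dT)12–18 (2/1) template-primer or dTTP substrate was varied. Km and Vmax came from double reciprocal plots, Ki from Dixon plots.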

Data set [2] deals with Nucleic Acid. Description: Compound was evaluated for relative maximum velocity (Vmax) at a concentration of 10 uM on calf DNA polymerase alpha as a function of nucleotide substrate concentration. In kind it is nucleic-acid assay. Particulars: Bos taurus. The gist of the method:
as §1

For data set [3], the system named is Nucleic Acid. Description: Compound was evaluated for Michaelis constant at a concentration of 0 uM on calf DNA polymerase alpha as a function of DNA template primer dose. To be noted: Bos taurus. It counts as nucleic-acid assay. The method, boiled down: as §1
For data set [4], the system named is Nucleic Acid. Kind of data set: Compound was evaluated for relative maximum velocity (Vmax) at a concentration of 5 uM on calf DNA polymerase alpha as a function of nucleotide substrate concentration. In kind it is nucleic-acid assay. Particulars: Bos taurus. The gist of the method:
as §1

Data set [5] has as its system Nucleic Acid. Kind of data set: Compound was evaluated for relative maximum velocity (Vmax) at a concentration of 0 uM on calf DNA polymerase alpha as a function of DNA template primer dose. Particulars: Bos taurus. In kind it is nucleic-acid assay. The gist of the method:
as §1

Data set [6] has as its system Nucleic Acid. Description: Compound was evaluated for relative maximum velocity (Vmax) at a concentration of 0 uM on calf DNA polymerase alpha as a function of nucleotide substrate concentration. Particulars: Bos taurus. It counts as nucleic-acid assay. The gist of the method:
as §1

For data set [7], the system named is Nucleic Acid. Kind of data set: Michaelis constant at a concentration of 5 uM on calf DNA polymerase alpha as a function of nucleotide substrate concentration. It counts as nucleic-acid assay. To be noted: Bos taurus. The gist of the method: as §1
The test system of data set [8] is Nucleic Acid. Kind of data set: Compound was evaluated for relative maximum velocity (Vmax) at a concentration of 5 uM on calf DNA polymerase alpha as a function of template primer dose. To be noted: Bos taurus. It counts as nucleic-acid assay. The method, boiled down:
as §1

For data set [9], the system named is Nucleic Acid. To be noted: Bos taurus; 25 uM.
In data set [10] the test system is Nucleic Acid. To be noted: Bos taurus; 50 uM.
Data set [11] relates to Nucleic Acid. Particulars: Bos taurus; 25 uM. The source holds these as a separate data set.
The test system of data set [12] is Nucleic Acid. Particulars: Bos taurus; 25 uM. The source holds these as a separate data set.
The test system of data set [13] is Nucleic Acid. Particulars: Bos taurus; 25 uM. The source holds these as a separate data set.
Data set [14] deals with Nucleic Acid. To be noted: Bos taurus; 50 uM. This is another data set of the same source.
In data set [15] the test system is C[C@H](CCC(=O)O)[C@H]1CC[C@H]2[C@@H]3CCC4C[C@@H](OC(=O)CCNC(=O)CCCCCNC(=O)CCCCCNC(=O)CCCCC5SCC6NC(=O)NC65)CC[C@]4(C)[C@H]3CC[C@]12C. Kind of data set: Michaelis constant at a concentration of 0 uM on rat DNA polymerase beta as a function of nucleotide substrate concentration. The gist of the method:
(§2)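 Rat DNA pol β (0.05 units) was used. Compound was dissolved in DMSO, sonicated 30 s, and preincubated with enzyme for 10 min at 0 °C in 50 mM Tris–HCl (pH 7.5), 1 mM dithiothreitol, 50% glycerol and 0.1 mM EDTA. It was then added to the standard reaction. Template-primer poly(dA)/oligo(dT)12–18 (2/1) or dTTP substrate was varied. Km and Vmax came from double reciprocal plots.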

Data set [16] deals with C[C@H](CCC(=O)O)[C@H]1CC[C@H]2[C@@H]3CCC4C[C@@H](O)CC[C@]4(C)[C@H]3CC[C@]12C. Particulars: 10 uM.
Data set [17] has the same test system. To be noted: 10 uM. This is another data set of the same source.
Data set [18] shares this test system. To be noted: 5 uM.
Data set [19] has the same test system. To be noted: 5 uM. The source holds these as a separate data set.
In data set [20] the test system is C[C@H](CCC(=O)O)[C@H]1CC[C@H]2[C@@H]3CCC4C[C@@H](OC(=O)CCNC(=O)CCCCCNC(=O)CCCCCNC(=O)CCCCC5SCC6NC(=O)NC65)CC[C@]4(C)[C@H]3CC[C@]12C. Description: Compound was evaluated for relative maximum velocity (Vmax) at a concentration of 10 uM on rat DNA polymerase beta as a function of template primer dose. The method, boiled down:
as §2

The test system is the same in data set [21]. Kind of data set: Compound was evaluated for relative maximum velocity (Vmax)at a concentration of 10 uM on rat DNA polymerase beta as a function of nucleotide substrate concentration. The method, boiled down:
as §2

The test system is the same in data set [22]. Kind of data set: Michaelis constant at a concentration of 20 uMon rat DNA polymerase beta as a function of nucleotide substrate concentration. To be noted: 20 uM. The gist of the method:
as §1

Data set [23] concerns C[C@H](CCC(=O)O)[C@H]1CC[C@H]2[C@@H]3CCC4C[C@@H](O)CC[C@]4(C)[C@H]3CC[C@]12C. Particulars: 0 uM.
Data set [24] has as its system C[C@H](CCC(=O)O)[C@H]1CC[C@H]2[C@@H]3CCC4C[C@@H](OC(=O)CCNC(=O)CCCCCNC(=O)CCCCCNC(=O)CCCCC5SCC6NC(=O)NC65)CC[C@]4(C)[C@H]3CC[C@]12C. Kind of data set: Michaelis constant at a concentration of 0 uM on rat DNA polymerase beta as a function of template primer dose. The method, boiled down:
as §1

The test system of data set [25] is C[C@H](CCC(=O)O)[C@H]1CC[C@H]2[C@@H]3CCC4C[C@@H](O)CC[C@]4(C)[C@H]3CC[C@]12C. To be noted: 5 uM. This is another data set of the same source.
The test system of data set [26] is C[C@H](CCC(=O)O)[C@H]1CC[C@H]2[C@@H]3CCC4C[C@@H](OC(=O)CCNC(=O)CCCCCNC(=O)CCCCCNC(=O)CCCCC5SCC6NC(=O)NC65)CC[C@]4(C)[C@H]3CC[C@]12C. Kind of data set: Michaelis constant at a concentration of 10 uM on rat DNA polymerase beta as a function of nucleotide substrate concentration. The gist of the method: as §1
Data set [27] has the same test system. Kind of data set: Michaelis constant at a concentration of 20 uM on rat DNA polymerase beta as a function of template primer dose. The method, boiled down: as §1
The test system is the same in data set [28]. Kind of data set: Michaelis constant at a concentration of 10 uM on rat DNA polymerase beta as a function of template primer dose. The method, boiled down: as §1
The subject of data set [29] is C[C@H](CCC(=O)O)[C@H]1CC[C@H]2[C@@H]3CCC4C[C@@H](O)CC[C@]4(C)[C@H]3CC[C@]12C. To be noted: 5 uM. This is another data set of the same source.

The term Km denotes the substrate concentration at which the rate is half of its maximum. In the case of `C[C@H](CCC(=O)O)[C@H]1CC[C@H]2[C@@H]3CCC4C[C@@H](OC(=O)CCNC(=O)CCCCCNC(=O)CCCCCNC(=O)CCCCC5SCC6NC(=O)NC65)CC[C@]4(C)[C@H]3CC[C@]12C` (stereo partly specified), the Vmax was 21.3 pM/h in the data set on Nucleic Acid [1]; 17.8 pM/h in the data set with Nucleic Acid [2]; 24.3 pM/h in the data set with Nucleic Acid [4]; 55.6 pM/h in the data set on Nucleic Acid [5]; 29.2 pM/h with Nucleic Acid [6]; 33.5 pM/h in the data set with Nucleic Acid [8]. The Km in the data set with Nucleic Acid [3] came to 13 µM; in the data set on Nucleic Acid [7], 1.65 µM.
As to `C[C@H](CCC(=O)O)[C@H]1CC[C@H]2[C@@H]3CCC4C[C@@H](O)CC[C@]4(C)[C@H]3CC[C@]12C` (stereo partly specified), the figures for the Km in the data set on Nucleic Acid [9] and with Nucleic Acid [12] were 13 µM and 1.65 µM, respectively. For the same compound, the Vmax in the data set with Nucleic Acid [10] was determined as 14.8 pM/h; in the data set with Nucleic Acid [11] it was 31.3 pM/h; in the data set with Nucleic Acid [5] it was 55.6 pM/h; in the data set on Nucleic Acid [6] it was 29.2 pM/h; in the data set on Nucleic Acid [13] it was 24.9 pM/h; in the data set with Nucleic Acid [14] it was 17.7 pM/h.
Consider “DNA polymerase beta (Rattus norvegicus) (from UniProt P06766)”, for which the Km in [15] amounted to 3.05 µM; in data set [16] it was 18.3 µM; in [17], 7.86 µM; in data set [18], 6.28 µM; in [19], 9.41 µM; in data set [22], 9.49 µM. Further, the Km in data set [23] is 3.05 µM; in data set [24] it was 6.47 µM; in data set [26], 6.67 µM; in data set [27] it was 21.7 µM; in data set [28], 9.98 µM. Further, the Vmax in data set [20] amounted to 111 pMl hr-1; in data set [21], 62.5 pMl hr-1; in [25], 111 pMl hr-1; in data set [29] it was 62.5 pMl hr-1.
